Laboratory results published in ChEMBL document CHEMBL1154842, “Synthesis, radiolabeling, and biological evaluation of (R)- and (S)-2-amino-3-[(18)F]fluoro-2-methylpropanoic acid (FAMP) and (R)- and (S)-3-[(18)F]fluoro-2-methyl-2-N-(methylamino)propanoic acid (NMeFAMP) as potential PET radioligands for imaging brain tumors” (J Med Chem, 2010).

Legend:
Brain [1] = assay: Biodistribution in brain of Fischer 344 rat bearing rat 9L cells at 20 uCi, iv after 15 mins; format: ADME, organism-based; conditions: in vivo, 0.25 h
In short: (§1)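 Male Fischer 344 rats (200–250 g) carrying intracranial 9L gliosarcoma (5×10^4 cells implanted stereotactically, 10–12 days growth), under ketamine:xylazine anaesthesia. About 20 μCi tracer in 0.5 mL sterile saline given via tail-vein catheter. Groups of 4–5 were killed by intracardiac KCl at 15 (NMeFAMP only), 30, 60 or 120 min. Tissues were weighed and gamma-counted, decay-corrected, and reported as %ID/g, mean ± SD.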

Brain [2] = assay: Biodistribution in brain of Fischer 344 rat bearing rat 9L cells at 20 uCi, iv after 30 mins; format: ADME, organism-based; conditions: in vivo, 0.5 h; in short: as §1
[3] = Biodistribution in tumor of Fischer 344 rat bearing rat 9L cells at 20 uCi, iv after 30 mins; format: ADME, organism-based, Neoplasm; conditions: in vivo, 0.5 h; in short: as §1
[4] = Ratio of drug level from tumor to brain of Fischer 344 rat bearing rat 9L cells at 20 uCi, iv after 120 mins; format: ADME, organism-based; conditions: in vivo, 2 h
Blood [5] = assay: Biodistribution in blood of Fischer 344 rat bearing rat 9L cells at 20 uCi, iv after 30 mins; format: ADME, organism-based; conditions: in vivo, 0.5 h; in short: as §1
Blood [6] = assay: Biodistribution in blood of Fischer 344 rat bearing rat 9L cells at 20 uCi, iv after 60 mins; format: ADME, organism-based; conditions: in vivo, 1 h; in short: as §1
Blood [7] = assay: Biodistribution in blood of Fischer 344 rat bearing rat 9L cells at 20 uCi, iv after 120 mins; format: ADME, organism-based; conditions: in vivo, 2 h; in short: as §1
Heart [8] = assay: Biodistribution in heart of Fischer 344 rat bearing rat 9L cells at 20 uCi, iv after 30 mins; format: ADME, organism-based; conditions: in vivo, 0.5 h; in short: as §1
Heart [9] = assay: Biodistribution in heart of Fischer 344 rat bearing rat 9L cells at 20 uCi, iv after 60 mins; format: ADME, organism-based; conditions: in vivo, 1 h; in short: as §1
Heart [10] = assay: Biodistribution in heart of Fischer 344 rat bearing rat 9L cells at 20 uCi, iv after 120 mins; format: ADME, organism-based; conditions: in vivo, 2 h; in short: as §1
Lung [11] = assay: Biodistribution in lung of Fischer 344 rat bearing rat 9L cells at 20 uCi, iv after 30 mins; format: ADME, organism-based; conditions: in vivo, 0.5 h; in short: as §1
Lung [12] = assay: Biodistribution in lung of Fischer 344 rat bearing rat 9L cells at 20 uCi, iv after 60 mins; format: ADME, organism-based; conditions: in vivo, 1 h; in short: as §1
Lung [13] = assay: Biodistribution in lung of Fischer 344 rat bearing rat 9L cells at 20 uCi, iv after 120 mins; format: ADME, organism-based; conditions: in vivo, 2 h; in short: as §1
Liver [14] = assay: Biodistribution in liver of Fischer 344 rat bearing rat 9L cells at 20 uCi, iv after 30 mins; format: ADME, organism-based; conditions: in vivo, 0.5 h; in short: as §1
Liver [15] = assay: Biodistribution in liver of Fischer 344 rat bearing rat 9L cells at 20 uCi, iv after 60 mins; format: ADME, organism-based; conditions: in vivo, 1 h; in short: as §1
Liver [16] = assay: Biodistribution in liver of Fischer 344 rat bearing rat 9L cells at 20 uCi, iv after 120 mins; format: ADME, organism-based; conditions: in vivo, 2 h; in short: as §1
Pancreas [17] = assay: Biodistribution in pancreas of Fischer 344 rat bearing rat 9L cells at 20 uCi, iv after 30 mins; format: ADME, organism-based; conditions: in vivo, 0.5 h; in short: as §1
Pancreas [18] = assay: Biodistribution in pancreas of Fischer 344 rat bearing rat 9L cells at 20 uCi, iv after 60 mins; format: ADME, organism-based; conditions: in vivo, 1 h; in short: as §1
Pancreas [19] = assay: Biodistribution in pancreas of Fischer 344 rat bearing rat 9L cells at 20 uCi, iv after 120 mins; format: ADME, organism-based; conditions: in vivo, 2 h; in short: as §1
Spleen [20] = assay: Biodistribution in spleen of Fischer 344 rat bearing rat 9L cells at 20 uCi, iv after 30 mins; format: ADME, organism-based; conditions: in vivo, 0.5 h; in short: as §1
Spleen [21] = assay: Biodistribution in spleen of Fischer 344 rat bearing rat 9L cells at 20 uCi, iv after 60 mins; format: ADME, organism-based; conditions: in vivo, 1 h; in short: as §1
Spleen [22] = assay: Biodistribution in spleen of Fischer 344 rat bearing rat 9L cells at 20 uCi, iv after 120 mins; format: ADME, organism-based; conditions: in vivo, 2 h; in short: as §1
Kidney [23] = assay: Biodistribution in kidney of Fischer 344 rat bearing rat 9L cells at 20 uCi, iv after 30 mins; format: ADME, organism-based; conditions: in vivo, 0.5 h; in short: as §1
Kidney [24] = assay: Biodistribution in kidney of Fischer 344 rat bearing rat 9L cells at 20 uCi, iv after 60 mins; format: ADME, organism-based; conditions: in vivo, 1 h; in short: as §1
Kidney [25] = assay: Biodistribution in kidney of Fischer 344 rat bearing rat 9L cells at 20 uCi, iv after 120 mins; format: ADME, organism-based; conditions: in vivo, 2 h; in short: as §1
Muscle tissue [26] = assay: Biodistribution in muscle of Fischer 344 rat bearing rat 9L cells at 20 uCi, iv after 30 mins; format: ADME, organism-based; conditions: in vivo, 0.5 h; in short: as §1
Muscle tissue [27] = assay: Biodistribution in muscle of Fischer 344 rat bearing rat 9L cells at 20 uCi, iv after 60 mins; format: ADME, organism-based; conditions: in vivo, 1 h; in short: as §1
Muscle tissue [28] = assay: Biodistribution in muscle of Fischer 344 rat bearing rat 9L cells at 20 uCi, iv after 120 mins; format: ADME, organism-based; conditions: in vivo, 2 h; in short: as §1
Bone [29] = assay: Biodistribution in bone of Fischer 344 rat bearing rat 9L cells at 20 uCi, iv after 30 mins; format: ADME, organism-based, Bone element; conditions: in vivo, 0.5 h; in short: as §1
Bone [30] = assay: Biodistribution in bone of Fischer 344 rat bearing rat 9L cells at 20 uCi, iv after 60 mins; format: ADME, organism-based, Bone element; conditions: in vivo, 1 h; in short: as §1
Bone [31] = assay: Biodistribution in bone of Fischer 344 rat bearing rat 9L cells at 20 uCi, iv after 120 mins; format: ADME, organism-based, Bone element; conditions: in vivo, 2 h; in short: as §1
[32] = Biodistribution in testis of Fischer 344 rat bearing rat 9L cells at 20 uCi, iv after 30 mins; format: ADME, organism-based; conditions: in vivo, 0.5 h; in short: as §1
[33] = Biodistribution in testis of Fischer 344 rat bearing rat 9L cells at 20 uCi, iv after 60 mins; format: ADME, organism-based; conditions: in vivo, 1 h; in short: as §1
[34] = Biodistribution in testis of Fischer 344 rat bearing rat 9L cells at 20 uCi, iv after 120 mins; format: ADME, organism-based; conditions: in vivo, 2 h; in short: as §1
Blood [35] = assay: Biodistribution in blood of Fischer 344 rat bearing rat 9L cells at 20 uCi, iv after 15 mins; format: ADME, organism-based; conditions: in vivo, 0.25 h; in short: as §1
Heart [36] = assay: Biodistribution in heart of Fischer 344 rat bearing rat 9L cells at 20 uCi, iv after 15 mins; format: ADME, organism-based; conditions: in vivo, 0.25 h; in short: as §1
Lung [37] = assay: Biodistribution in lung of Fischer 344 rat bearing rat 9L cells at 20 uCi, iv after 15 mins; format: ADME, organism-based; conditions: in vivo, 0.25 h; in short: as §1
Liver [38] = assay: Biodistribution in liver of Fischer 344 rat bearing rat 9L cells at 20 uCi, iv after 15 mins; format: ADME, organism-based; conditions: in vivo, 0.25 h; in short: as §1
Pancreas [39] = assay: Biodistribution in pancreas of Fischer 344 rat bearing rat 9L cells at 20 uCi, iv after 15 mins; format: ADME, organism-based; conditions: in vivo, 0.25 h; in short: as §1
Spleen [40] = assay: Biodistribution in spleen of Fischer 344 rat bearing rat 9L cells at 20 uCi, iv after 15 mins; format: ADME, organism-based; conditions: in vivo, 0.25 h; in short: as §1
Kidney [41] = assay: Biodistribution in kidney of Fischer 344 rat bearing rat 9L cells at 20 uCi, iv after 15 mins; format: ADME, organism-based; conditions: in vivo, 0.25 h; in short: as §1
Muscle tissue [42] = assay: Biodistribution in muscle of Fischer 344 rat bearing rat 9L cells at 20 uCi, iv after 15 mins; format: ADME, organism-based; conditions: in vivo, 0.25 h; in short: as §1
Bone [43] = assay: Biodistribution in bone of Fischer 344 rat bearing rat 9L cells at 20 uCi, iv after 15 mins; format: ADME, organism-based, Bone element; conditions: in vivo, 0.25 h; in short: as §1
[44] = Biodistribution in testis of Fischer 344 rat bearing rat 9L cells at 20 uCi, iv after 15 mins; format: ADME, organism-based; conditions: in vivo, 0.25 h; in short: as §1
[45] = rat, in vivo, iv, 1 h
[46] = rat, in vivo, iv, 1 h; remark: listed apart in the source
Brain [47] = assay: Biodistribution in brain of Fischer 344 rat bearing rat 9L cells at 20 uCi, iv after 15 mins; conditions: in vivo
[48] = Ratio of drug level from tumor to brain of Fischer 344 rat bearing rat 9L cells at 20 uCi, iv after 60 mins; conditions: in vivo, 1 h

CN[C@](C)(C[18F])C(=O)O.Cl
Drug uptake (Brain [1]): 0.06 % ID/g
Drug uptake (Brain [2]): 0.06 % ID/g
Ratio [3]: 30.2
Ratio [4]: 35.4
Drug uptake (Blood [5]): 0.31 % ID/g
Drug uptake (Blood [6]): 0.24 % ID/g
Drug uptake (Blood [7]): 0.14 % ID/g
Drug uptake (Heart [8]): 0.3 % ID/g
Drug uptake (Heart [9]): 0.31 % ID/g
Drug uptake (Heart [10]): 0.21 % ID/g
Drug uptake (Lung [11]): 0.87 % ID/g
Drug uptake (Lung [12]): 0.5 % ID/g
Drug uptake (Lung [13]): 0.42 % ID/g
Drug uptake (Liver [14]): 0.71 % ID/g
Drug uptake (Liver [15]): 0.88 % ID/g
Drug uptake (Liver [16]): 0.6 % ID/g
Drug uptake (Pancreas [17]): 3.4 % ID/g
Drug uptake (Pancreas [18]): 4.34 % ID/g
Drug uptake (Pancreas [19]): 3.78 % ID/g
Drug uptake (Spleen [20]): 0.51 % ID/g
Drug uptake (Spleen [21]): 0.53 % ID/g
Drug uptake (Spleen [22]): 0.49 % ID/g
Drug uptake (Kidney [23]): 9.48 % ID/g
Drug uptake (Kidney [24]): 5.18 % ID/g
Drug uptake (Kidney [25]): 2.22 % ID/g
Drug uptake (Muscle tissue [26]): 0.26 % ID/g
Drug uptake (Muscle tissue [27]): 0.24 % ID/g
Drug uptake (Muscle tissue [28]): 0.22 % ID/g
Drug uptake (Bone [29]): 0.32 % ID/g
Drug uptake (Bone [30]): 0.37 % ID/g
Drug uptake (Bone [31]): 0.25 % ID/g
Drug uptake [32]: 0.13 % ID/g
Drug uptake [33]: 0.13 % ID/g
Drug uptake [34]: 0.08 % ID/g
Drug uptake (Blood [35]): 0.54 % ID/g
Drug uptake (Heart [36]): 0.32 % ID/g
Drug uptake (Lung [37]): 0.86 % ID/g
Drug uptake (Liver [38]): 0.83 % ID/g
Drug uptake (Pancreas [39]): 3.52 % ID/g
Drug uptake (Spleen [40]): 0.57 % ID/g
Drug uptake (Kidney [41]): 11.58 % ID/g
Drug uptake (Muscle tissue [42]): 0.25 % ID/g
Drug uptake (Bone [43]): 0.46 % ID/g
Drug uptake [44]: 0.19 % ID/g
Drug uptake [45]: 0.05 % ID/g
Drug uptake [46]: 1.46 % ID/g
Ratio (Brain [47]): 20.4
Ratio [48]: 28.7
